From ChEMBL document CHEMBL2434863, “Synthesis and in vitro/in vivo antibacterial activity of oxazolidinones having thiocarbamate at C-5 on the A-ring and an amide- or urea-substituted [1,2,5]triazepane or [1,2,5]oxadiazepane as the C-ring” (Eur J Med Chem, 2013)

Experiments:
Type in all cases: functional
Staphylococcus aureus [1] = test: Antibacterial activity against methicillin-resistant Staphylococcus aureus SR3637 infected in JCL/ICR mouse systemic infection model assessed as mortality administered as iv measured over 7 days; settings: 168 h
Summary of the method: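 Lethal systemic infection model in mice; test agents were given intravenously.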

Streptococcus pneumoniae [2] = test: Antibacterial activity against Streptococcus pneumoniae SR26207 clinical isolate assessed as growth inhibition by broth microdilution method
Staphylococcus aureus [3] = test: Antibacterial activity against methicillin-resistant Staphylococcus aureus SR3637 assessed as growth inhibition by broth microdilution method
Enterococcus faecalis [4] = test: Antibacterial activity against Enterococcus faecalis SR1004 clinical isolate assessed as growth inhibition by broth microdilution method
Staphylococcus aureus [5] = test: Antibacterial activity against linezolid-resistant Staphylococcus aureus NRS271 assessed as growth inhibition by broth microdilution method
Moraxella catarrhalis [6] = test: Antibacterial activity against Moraxella catarrhalis SR26840 clinical isolate assessed as growth inhibition by broth microdilution method
Haemophilus influenzae [7] = test: Antibacterial activity against Haemophilus influenzae SR27914 clinical isolate assessed as growth inhibition by broth microdilution method
Staphylococcus aureus [8] = test: Antibacterial activity against Staphylococcus aureus Smith assessed as growth inhibition by broth microdilution method
Enterococcus faecium [9] = test: Antibacterial activity against Enterococcus faecium SR7940 clinical isolate assessed as growth inhibition by broth microdilution method
Staphylococcus aureus [10] = test: Antibacterial activity against Staphylococcus aureus SR20549 clinical isolate assessed as growth inhibition by broth microdilution method
Moraxella catarrhalis [11] = test: Potency index, ratio of linezolid MIC to compound MIC for Moraxella catarrhalis SR26840 clinical isolate
Streptococcus pneumoniae [12] = test: Potency index, ratio of linezolid MIC to compound MIC for Streptococcus pneumoniae SR26207 clinical isolate
Staphylococcus aureus [13] = test: Potency index, ratio of linezolid MIC to compound MIC for Staphylococcus aureus SR20549 clinical isolate
Haemophilus influenzae [14] = test: Potency index, ratio of linezolid MIC to compound MIC for Haemophilus influenzae SR27914 clinical isolate
Staphylococcus aureus [15] = test: Potency index, ratio of linezolid MIC to compound MIC for Staphylococcus aureus Smith
Enterococcus faecalis [16] = test: Potency index, ratio of linezolid MIC to compound MIC for Enterococcus faecalis SR1004 clinical isolate
Enterococcus faecium [17] = test: Potency index, ratio of linezolid MIC to compound MIC for Enterococcus faecium SR7940 clinical isolate

Row | SMILES | ED50 (Staphylococcus aureus [1]) [mg/kg] | MIC (Streptococcus pneumoniae [2]) [µg/mL] | MIC (Staphylococcus aureus [3]) [µg/mL] | MIC (Enterococcus faecalis [4]) [µg/mL] | MIC (Staphylococcus aureus [5]) [µg/mL] | MIC (Moraxella catarrhalis [6]) [µg/mL] | MIC (Haemophilus influenzae [7]) [µg/mL] | MIC (Staphylococcus aureus [8]) [µg/mL] | MIC (Enterococcus faecium [9]) [µg/mL] | MIC (Staphylococcus aureus [10]) [µg/mL] | Ratio (Moraxella catarrhalis [11]) | Ratio (Streptococcus pneumoniae [12]) | Ratio (Staphylococcus aureus [13]) | Ratio (Haemophilus influenzae [14]) | Ratio (Staphylococcus aureus [15]) | Ratio (Enterococcus faecalis [16]) | Ratio (Enterococcus faecium [17])
1 | CONC(=O)N1CCN(c2c(F)cc(N3C[C@H](CNC(=S)OC)OC3=O)cc2F)CCN1 | 3.05 | 0.25 | 0.5 | 0.5 | 4 | 2 | 16 | 0.5 | 0.25 | 0.5 |  |  |  |  |  |  | 
2 | CC(=O)NC[C@H]1CN(c2ccc(-c3ccc(N4CCNOCC4)nc3)c(F)c2)C(=O)O1 |  | 0.125 |  | 1 | 8 | 16 | 16 | 2 | 1 | 1 | 2 | 2 | 2 | 2 | 2 | 2 | 2
3 | CNC(=O)N1CCN(c2c(F)cc(N3C[C@H](CNC(=S)OC)OC3=O)cc2F)CCN1 | 3.17 | ≤ 0.063 | 0.25 | 0.25 | 2 | 1 | 8 | 0.25 | 0.25 | 0.25 |  |  |  |  |  |  | 
4 | CC(=S)NC[C@H]1CN(c2ccc(N3CCNN(C(N)=O)CC3)c(F)c2)C(=O)O1 |  | 0.063 |  | 0.5 | 8 | 4 | 4 | 0.25 | 0.5 | 0.25 | 4 | 4 | 4 | 4 | 4 | 4 | 4
5 | COC(=S)NC[C@H]1CN(c2ccc(N3CCNN(C(C)=O)CC3)c(F)c2)C(=O)O1 | 2.85 | 0.063 | 0.5 | 0.5 | 8 | 4 | 16 | 1 | 0.5 | 0.5 |  |  |  |  |  |  | 
6 | O=CN1CCN(c2c(F)cc(N3C[C@H](Cn4ccnn4)OC3=O)cc2F)CCN1 | 2.5 | ≤ 0.063 | 0.25 | 1 | 16 | 8 | 8 | 1 | 1 | 0.25 | 4 | 4 | 4 | 4 | 4 | 4 | 4
7 | CC(=S)NC[C@H]1CN(c2cc(F)c(N3CCNN(C(N)=O)CC3)c(F)c2)C(=O)O1 |  | 0.063 |  | 0.25 | 4 | 1 | 4 | 0.25 | 0.25 | 0.125 | 4 | 4 | 4 | 4 | 4 | 4 | 4
8 | O=C1O[C@@H](Cn2ccnn2)CN1c1ccc(-c2ccc(N3CCNOCC3)nc2)c(F)c1 |  | 0.25 |  | 2 | 8 | 8 | 32 | 2 | 1 | 1 | 2 | 2 | 2 | 2 | 2 | 2 | 2
9 | COC(=S)NC[C@H]1CN(c2cc(F)c(N3CCn4c(=O)c5cccnc5n4CC3)c(F)c2)C(=O)O1 | 9.83 | 0.125 | 0.25 | 0.5 | 2 | 1 | > 64 | 0.25 | 0.25 | 0.25 |  |  |  |  |  |  | 
10 | O=CN1CCN(c2c(F)cc(N3C[C@H](CNc4ccon4)OC3=O)cc2F)CCN1 |  | 0.25 |  | 1 | 16 | 8 | 16 | 1 | 1 | 0.5 | 4 | 4 | 4 | 4 | 4 | 4 | 4
11 | COC(=S)NC[C@H]1CN(c2ccc(N3CCNN(C=O)CC3)c(F)c2)C(=O)O1 | 2.95 | 0.063 | 0.25 | 0.25 | 4 | 2 | 4 | 0.25 | 0.25 | 0.25 | 4 | 4 | 4 | 4 | 4 | 4 | 4
12 | COC(=S)NC[C@H]1CN(c2cc(F)c(N3CCNN(C(N)=O)CC3)c(F)c2)C(=O)O1 | 1.23 | ≤ 0.063 | 0.25 | 0.5 | 2 | 0.5 | 16 | 0.25 | 0.125 | 0.25 | 4 | 4 | 4 | 4 | 4 | 4 | 4
13 | COC(=S)NC[C@H]1CN(c2ccc(N3CCNN(C(N)=O)CC3)c(F)c2)C(=O)O1 |  | ≤ 0.063 |  | 0.25 | 4 | 2 | 4 | 0.25 | 0.125 | 0.25 | 4 | 4 | 4 | 4 | 4 | 4 | 4
14 | COC(=S)NC[C@H]1CN(c2ccc(N3CCn4c(=O)c5cccnc5n4CC3)c(F)c2)C(=O)O1 | 3.17 | 0.125 | 0.25 | 0.5 | 2 | 2 | 16 | 0.25 | 0.25 | 0.25 |  |  |  |  |  |  | 
15 | COC(=S)NC[C@H]1CN(c2cc(F)c(N3CCON(C(N)=O)CC3)c(F)c2)C(=O)O1 |  | ≤ 0.063 |  | 0.25 | 2 | 1 | 8 | 0.25 | 0.125 | 0.25 | 4 | 4 | 4 | 4 | 4 | 4 | 4
